From ChEMBL document CHEMBL4680087, “Chemical Inhibition of Human Thymidylate Kinase and Structural Insights into the Phosphate Binding Loop and Ligand-Induced Degradation” (J Med Chem, 2016)
Values belong to the molecule of their own block, whether it stands above or below them. The source made the active and inactive calls. No cut-off for these calls is given here.

What was measured:
[1] = target: T1, Thymidylate kinase (Homo sapiens) (UniProt P23919); assay: Inhibition of GST-tagged human TMPK expressed in Escherichia coli BL21 at 2 uM incubated for 10 mins by luciferase-coupled TMPK assay
T1 sequence (whole entry): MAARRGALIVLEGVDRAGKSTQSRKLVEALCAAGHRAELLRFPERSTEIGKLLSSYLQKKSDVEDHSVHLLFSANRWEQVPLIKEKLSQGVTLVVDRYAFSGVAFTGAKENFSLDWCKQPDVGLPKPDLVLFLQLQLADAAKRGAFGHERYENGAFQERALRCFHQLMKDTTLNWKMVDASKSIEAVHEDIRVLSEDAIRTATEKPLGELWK

[2] = target: T1, Thymidylate kinase (Homo sapiens); assay: Binding affinity to GST-tagged human TMPK expressed in Escherichia coli BL21 assessed as formation of disulfide bonds with Cys residues incubated for 30 mins at 25 degC in presence of trypsin by LC-MS/MS analysis
Summary of the method: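 hTMPK incubated with compound (20 μL of 10 mM DMSO stock in 1 mL PBS pH 7.4), 25 °C, 30 min. DTNB served as positive control and DMSO as negative control. Excess compound removed by dialysis against water. Digested with trypsin (1:50 w/w), 37 °C, 12 h, without denaturation or DTT reduction. Peptides analysed by nanoLC-ESI-MS/MS.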

[3] = Inhibition of tyrosine kinase activity in protein samples from human MDA-MB-231 cells using TK substrate incubated for 30 mins; format: cell-based; details: MDA-MB-231, 0.5 h
Summary of the method: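 Tyrosine kinase immunoprecipitated from MB-231 cell protein extracts and suspended in kinase solution with 10 mM 2-mercaptoethanol. Diluted enzyme mixed with compound (from 5 mM aqueous dilution) and ATP on substrate-coated wells, 37 °C, 30 min. Phosphotyrosine detected with anti-phosphotyrosine (PY20)-HRP and HRP substrate, stopped with H2SO4, absorbance read at 450 nm.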

[4] = target: T1, Thymidylate kinase (Homo sapiens); assay: Binding affinity to GST-tagged human TMPK expressed in Escherichia coli BL21 pre-incubated for 30 mins at 25 degC followed by UV irradiation by HRP based Western blot analysis
Summary of the method: (§1)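 Photoprobe (6.8 μL of 3 mM DMSO stock) and purified hTMPK incubated in 1 mL PBS pH 7.4 with protease inhibitor cocktail, 25 °C, 30 min. Irradiation where applied: 254-nm UV, three 1-min exposures. Samples boiled in SDS sample buffer and run on 12% SDS-PAGE. Transferred to PVDF, probed with streptavidin-HRP, detected by chemiluminescence.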

[5] = target: T1, Thymidylate kinase (Homo sapiens); assay: Binding affinity to ATP binding site of GST-tagged human TMPK expressed in […] assessed as mass shift of labeled peptides in presence of chymotrypsin by LC-MS/MS analysis
Summary of the method: (§2)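 Purified hTMPK (from GST fusion in E. coli […], thrombin-cleaved) preincubated with biotin-arylazide photoprobe in PBS pH 7.4, 25 °C, 30 min, then irradiated with 254-nm UV light three times for 1 min each. Protein denatured in 6.5 M urea, reduced with DTT and alkylated with iodoacetamide. Digested with trypsin (1:50 w/w) or chymotrypsin (1:100 w/w), 37 °C, 16 h. Peptides analysed by nanoLC-ESI-MS/MS, with or without monomeric avidin enrichment.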

[6] = target: T1, Thymidylate kinase (Homo sapiens); assay: Binding affinity to ATP binding site of GST-tagged human TMPK expressed in Escherichia coli […] assessed as mass shift of labeled peptides in presence of trypsin by LC-MS/MS analysis; summary of the method: as §2
[7] = target: T1, Thymidylate kinase (Homo sapiens); assay: Binding affinity to GST-tagged human TMPK expressed in Escherichia coli BL21 pre-incubated for 30 mins at 25 degC followed by absence of irradiation by HRP based Western blot analysis; summary of the method: as §1
[8] = target: T1, Thymidylate kinase (Homo sapiens); assay: Binding affinity to GST-tagged human TMPK expressed in Escherichia coli BL21 assessed as binding constant for compound to protein 1:1 stoichiometry by ITC analysis
Summary of the method: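 ITC in PBS pH 7.4 with 50% glycerol at 298 K, stirring at 1000 rpm. Compound (1.228 mM) injected into hTMPK (0.0817 mM): a first 0.5 μL injection, then 2 μL injections at 4-min spacing. Fitted for stoichiometry, association constant, ΔH and ΔS.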

[9] = target: T1, Thymidylate kinase (Homo sapiens); assay: Inhibition of GST-tagged human TMPK expressed in Escherichia coli BL21 incubated for 20 mins by NADH-coupled colorimetric assay
Summary of the method: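 Purified hTMPK at 25 °C in 100 mM Tris-HCl pH 7.5, 100 mM KCl, 10 mM MgCl2, 500 μM ATP, 250 μM TMP/CMP. Coupling mix: 500 μM phosphoenolpyruvate, 250 μM NADH, pyruvate kinase (4 units) and lactate dehydrogenase (5 units). NADH change read at 340 nm after 20 min.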

[10] = Cytotoxicity in IL-3-dependent mouse 32D cells expressing Bcr-Abl after 3 days by WST-1 assay; format: functional, cell-based; details: 72 h
Thymidylate kinase = target: T2, Thymidylate kinase (Homo sapiens, UniProt P23919); assay: Inhibition of GST-tagged human TMPK expressed in Escherichia coli BL21 incubated for 10 mins by luciferase-coupled TMPK assay
T2 sequence (P23919 whole entry): T1 sequence (whole entry)
Summary of the method: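 Purified hTMPK (10 μL of 0.1 μg/μL) and compound (10 μL of 10 μM, diluted from 10 mM DMSO stock) added to 100 mM Tris-HCl pH 7.5, 100 mM KCl, 10 mM MgCl2, 5 μM ATP, 100 μM dTMP. Reaction run 10 min at 25 °C. Remaining ATP read by CellTiter-Glo luminescence. IC50 from triplicate independent experiments.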

[11] = Cytotoxicity in mouse 32D cells after 3 days by WST-1 assay; format: cell-based; details: 72 h, time 3 day
Candida = assay: Inhibition of Candida Cdc8 incubated for 10 mins in presence of [gamma-32P]ATP by 32P-phosphate transfer assay
Summary of the method: (§3)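 hTMPK (0.2 μg) or Candida Cdc8 (0.02 μg; GST fusion from E. coli BL21, purified similarly). Compound preincubated 10 min, then enzyme added to 0.05 μM [γ-32P]ATP, 50 μM ATP and 50 μM dTMP in 100 mM Tris-HCl, 100 mM KCl, 10 mM MgCl2. Stopped by heating. Products separated by PEI-cellulose TLC (2 M acetic acid/0.5 M LiCl), and 32P-dTDP spots counted by scintillation.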

[12] = target: T1, Thymidylate kinase (Homo sapiens); assay: Inhibition of GST-tagged human TMPK expressed in Escherichia coli BL21 incubated for 10 mins in presence of [gamma-32P]ATP by 32P-phosphate transfer assay; summary of the method: as §3

inhibition [1]: inactive
SMILES: CC(C)(C)OC(=O)N1CCN(C(=O)COc2nsc3ncccc23)CC1

Activity [2]: Active
SMILES: O=c1c2ccccc2sn1-c1ccccc1

inhibition [1]: 76.3%
SMILES: Cc1cc(C)c2c(=O)n(CC(=O)N3CCN(C(=O)OC(C)(C)C)CC3)sc2n1

inhibition [1]: 70%
SMILES: CCOC(=O)N1CCN(C(=O)Cn2sc3ccccc3c2=O)CC1

Activity [2]: Active
SMILES: O=C(O)c1cc(SSc2ccc([N+](=O)[O-])c(C(=O)O)c2)ccc1[N+](=O)[O-]

IC50 [3]: > 100000 nM | inhibition [1]: 86.9% | Activity [4]: Active | Activity [5]: 422 Da | Activity [6]: 648 Da | Activity [7]: inactive
SMILES: [N-]=[N+]=Nc1ccc2c(=O)n(CC(=O)N3CCN(CCOCCOCCOC(=O)CCCC[C@@H]4SC[C@@H]5NC(=O)N[C@@H]54)CC3)sc2c1

inhibition [1]: inactive
SMILES: CC(C)(C)OC(=O)N1CCN(C(=O)COc2nsc3ccccc23)CC1

inhibition [1]: 73.4% | K [8]: 127000 M⁻¹
SMILES: Cc1cc(C)c2c(=O)n(CC(=O)N3CCNCC3)sc2n1

IC50 [3]: > 100000 nM | inhibition [9]: Active | inhibition [1]: 91.3% | IC50 (Thymidylate kinase): 470 nM
SMILES: CC(C)(C)OC(=O)N1CCN(C(=O)Cn2sc3ncccc3c2=O)CC1
EC50 [10]: 1400 nM | Activity [11]: Non-Toxic

IC50 [3]: > 100000 nM | inhibition [9]: Active | inhibition [1]: 70% | Activity [2]: inactive | IC50 (Thymidylate kinase): 1650 nM | inhibition (Candida): inactive | inhibition [12]: Active
SMILES: CCOC(=O)N1CCN(C(=O)Cn2sc3nc(C)cc(C)c3c2=O)CC1
EC50 [10]: 880 nM | Activity [11]: Non-Toxic

inhibition [1]: 7%
SMILES: CCOC(=O)N1CCN(C(=O)CCCn2sc3ccccc3c2=O)CC1

IC50 [3]: > 100000 nM | inhibition [9]: Active | inhibition [1]: 91.3% | IC50 (Thymidylate kinase): 350 nM
SMILES: CC(C)(C)OC(=O)N1CCN(C(=O)Cn2sc3ccccc3c2=O)CC1
EC50 [10]: 650 nM | Activity [11]: Non-Toxic

inhibition [1]: < 2%
SMILES: O=c1c2ccccc2sn1-c1ccc(F)c(Cl)c1

inhibition [1]: inactive
SMILES: CCOC(=O)N1CCN(C(=O)COc2nsc3cc(C)cc(C)c23)CC1
